# Key:
# [1] = Toxicity assessed in human T-cells using a colorimetric cell proliferation assay.; assay type: cell-based
# Method in brief: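 CCRF-CEM human leukemia T-cells in RPMI-1640 with 10% FBS and gentamicin 0.1 mg/mL, seeded at 4 × 10^4 cells/well. Compound added at start at 50, 25, 12.5 and 6.3 μM. WST-1 cleavage read by absorbance at 440 nm at 24, 48 and 72 h. Value reported as lowest % of no-compound control, typically 72 h at 50 μM. At least triplicate.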
# Nucleic Acid [2] = test: DNA binding measured as Changes in the DNA melting temperature of an AT-rich dodecamer (CGATTATTAAGC) (GCTTAATAATCG) upon binding of an equimolar amount of compound; assay type: nucleic-acid assay
# Method in brief: (§1)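 Melting monitored by UV absorbance at 260 nm in 10 mM HEPES pH 7.2, 0.1 mM EDTA, 50 mM NaCl. 12-bp AT-rich oligo at 5 μM mixed with compound at equimolar ratio. Temperature ramped 15 to 95 °C at 0.2 °C/min. Tm by derivative method, checked by hyperchromicity. ΔTm is Tm with compound minus Tm without. At least duplicate.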
# Staphylococcus aureus = test: In vitro antimicrobial activity against Methicillin resistant Staphylococcus aureus; assay type: functional
# Method in brief: (§2)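 Broth microdilution MIC per NCCLS M7-A4. Compounds dissolved fresh in DMSO as 10 mM stock, then diluted in BHI medium for VRE (BM4147, UCD3) or Mueller-Hinton medium for MRSA. Seven 1:2 serial dilutions gave test concentrations of 45.5 to 0.7 μM. MIC read by visual inspection of wells after 2 days.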
# Enterococcus [3] = test: In vitro antimicrobial activity against Vancomycin resistant enterococcus strain BM4147; assay type: functional; method in brief: as §2
# Enterococcus [4] = test: In vitro antimicrobial activity against Vancomycin resistant enterococcus strain UCD-3; assay type: functional; method in brief: as §2
# Nucleic Acid [5] = test: Changes in the DNA melting temperature of an AT-rich dodecamer (CGATTATTAAGC) (GCTTAATAATCG) upon binding of an equimolar amount of compound; assay type: nucleic-acid assay; method in brief: as §1
Structure (SMILES),NCC [1] [%],ΔTm (Nucleic Acid [2]) [°C],MIC (Staphylococcus aureus) [µM],MIC (Enterococcus [3]) [µM],MIC (Enterococcus [4]) [µM],ΔTm (Nucleic Acid [5])
CC(C)CCn1cc(NC(=O)c2ccc(C(=O)Nc3cc(C(=O)NCCC(=N)N)n(CCC(C)C)c3)c3ccccc23)cc1C(=O)NCCC(=N)N,15,20,2.8,2.8,5.7,–
CNC(=N)CCNC(=O)c1cc(NC(=O)c2ccc(C(=O)Nc3cc(C(=O)NCCC(=N)NC)n(CCC(C)C)c3)cc2)cn1CCC(C)C,78,–,–,–,–,–
N=C(N)CCNC(=O)c1cc(NC(=O)c2ccc(C(=O)Nc3cc(C(=O)NCCC(=N)N)n(CC4CC4)c3)nc2)cn1CC1CC1,82,27,1.4,1.4,2.8,–
CC(C)CCn1cc(NC(=O)c2cnc(C(=O)Nc3cc(C(=O)NCCC(=N)N)n(CCC(C)C)c3)cn2)cc1C(=O)NCCC(=N)N,32,20,2.8,2.8,2.8,–
CC(C)CCn1cc(NC(=O)c2ccc(C(=O)Nc3cc(C(=O)NCCC4=NCCCN4)n(CCC(C)C)c3)cc2)cc1C(=O)NCCC1=NCCCN1,51,28,0.7,0.7,0.7,–
N=C(N)CCNC(=O)c1cc(NC(=O)c2ccc(C(=O)Nc3cc(C(=O)NCCC(=N)N)n(CC4CC4)c3)s2)cn1CC1CC1,65,27,1.4,1.4,2.8,–
CC(C)CCn1cc(NC(=O)c2ccc(C(=O)Nc3cc(C(=O)NCCN)n(CCC(C)C)c3)cc2)cc1C(=O)NCCN,24,20,2.8,11.4,11.4,–
CC(C)CCn1cc(NC(=O)c2ccc(C(=O)Nc3cc(C(=O)NCCN=C(N)N)n(CCC(C)C)c3)cc2)cc1C(=O)NCCN=C(N)N,5,25,0.7,1.4,1.4,–
CCCn1cc(NC(=O)c2ccc(C(=O)Nc3cc(C(=O)NCCC(=N)N)n(CCC)c3)cc2)cc1C(=O)NCCC(=N)N,61,–,11.1,5.6,5.6,29
CC(C)CCn1cc(NC(=O)C2CCC(C(=O)Nc3cc(C(=O)NCCC(=N)N)n(CCC(C)C)c3)CC2)cc1C(=O)NCCC(=N)N (stereo not given),88,11,11.4,> 45.5,> 45.5,–
Cc1cc(C(=O)Nc2cc(C(=O)NCCC(=N)N)n(CCC(C)C)c2)c(C)cc1C(=O)Nc1cc(C(=O)NCCC(=N)N)n(CCC(C)C)c1,75,12,11.4,> 45.5,> 45.5,–
CC(C)CCn1cc(NC(=O)c2ccc3cc(C(=O)Nc4cc(C(=O)NCCC(=N)N)n(CCC(C)C)c4)ccc3c2)cc1C(=O)NCCC(=N)N,0,24,> 45.5,> 45.5,> 45.5,–
N=C(N)CCNC(=O)c1cc(NC(=O)c2cnc(C(=O)Nc3cc(C(=O)NCCC(=N)N)n(CC4CC4)c3)cn2)cn1CC1CC1,90,23,2.8,2.8,5.7,–
CCC/N=C(\N)CCNC(=O)c1cc(NC(=O)c2ccc(C(=O)Nc3cc(C(=O)NCC/C(N)=N/CCC)n(CCC(C)C)c3)cc2)cn1CCC(C)C,15,26,1.4,1.4,1.4,–
CC(C)CCn1cc(NC(=O)C2=CC=C(C(=O)Nc3cc(C(=O)NCCC(=N)N)n(CCC(C)C)c3)CC2)cc1C(=O)NCCC(=N)N,23,26,0.7,1.4,1.4,–
CN=C(CCNC(=O)c1cc(NC(=O)c2ccc(C(=O)Nc3cc(C(=O)NCCC(=NC)NC)n(CCC(C)C)c3)cc2)cn1CCC(C)C)NC,50,–,–,–,–,–
N=C(N)CCNC(=O)c1cc(NC(=O)c2ccc(C(=O)Nc3cc(C(=O)NCCC(=N)N)n(CC4CC4)c3)c([N+](=O)[O-])c2)cn1CC1CC1,87,28,1.4,2.8,2.8,–
CC(C)CCn1cc(NC(=O)c2ccc(C(=O)Nc3cc(C(=O)NCCC(=N)N)n(CCC(C)C)c3)cc2)cc1C(=O)NCCC(=N)N,4,–,1.4,0.7,0.7,28
CC(C)CCn1cc(NC(=O)CCCCC(=O)Nc2cc(C(=O)NCCC(=N)N)n(CCC(C)C)c2)cc1C(=O)NCCC(=N)N,87,10,> 45.5,> 45.5,> 45.5,–
C/N=C(/CCNC(=O)c1cc(NC(=O)c2ccc(C(=O)Nc3cc(C(=O)NCC/C(=N/C)NC)n(CCC(C)C)c3)cc2)cn1CCC(C)C)NC,–,26,1.4,1.4,1.4,–
Cc1cc(C(=O)Nc2cc(C(=O)NCCC(=N)N)n(CC3CC3)c2)ccc1C(=O)Nc1cc(C(=O)NCCC(=N)N)n(CC2CC2)c1,87,26,2.8,2.8,2.8,–
CC/N=C(\N)CCNC(=O)c1cc(NC(=O)c2ccc(C(=O)Nc3cc(C(=O)NCC/C(N)=N/CC)n(CCC(C)C)c3)cc2)cn1CCC(C)C,74,27,1.4,1.4,1.4,–
CC(C)CCn1cc(NC(=O)c2ccc(C(=O)Nc3cc(C(=O)NCCC(=N)N)n(CCC(C)C)c3)nc2)cc1C(=O)NCCC(=N)N,3,25,1.4,0.7,1.4,–
Cc1cc(C(=O)Nc2cc(C(=O)NCCC(=N)N)n(CCC(C)C)c2)ccc1C(=O)Nc1cc(C(=O)NCCC(=N)N)n(CCC(C)C)c1,38,24,0.7,1.4,1.4,–
CC(C)CCn1cc(NC(=O)c2ccc(C(=O)Nc3cc(C(=O)NCCC(=N)N)n(CCC(C)C)c3)c([N+](=O)[O-])c2)cc1C(=O)NCCC(=N)N,42,25,1.4,1.4,1.4,–
N=C(N)CCNC(=O)c1cc(NC(=O)c2cc(C(=O)Nc3cc(C(=O)NCCC(=N)N)n(CC4CC4)c3)[nH]n2)cn1CC1CC1,88,26,2.8,5.7,5.7,–
C/N=C(\N)CCNC(=O)c1cc(NC(=O)c2ccc(C(=O)Nc3cc(C(=O)NCC/C(N)=N/C)n(CCC(C)C)c3)cc2)cn1CCC(C)C,–,28,0.7,1.4,1.4,–
CC(C)CCn1cc(NC(=O)c2ccnc(C(=O)Nc3cc(C(=O)NCCC(=N)N)n(CCC(C)C)c3)c2)cc1C(=O)NCCC(=N)N,6,11,2.8,22.7,22.7,–
N=C(N)CCNC(=O)c1cc(NC(=O)c2ccc(C(=O)Nc3cc(C(=O)NCCC(=N)N)n(CC4CC4)c3)cc2)cn1CC1CC1,72,28,1.4,2.8,0.7,–

# Reference: ChEMBL document CHEMBL1135717, “Minor groove DNA binders as antimicrobial agents. 1. Pyrrole tetraamides are potent antibacterials against vancomycin resistant Enterococci [corrected] and methicillin resistant Staphylococcus aureus” (J Med Chem, 2002)
